Measured values from ChEMBL document CHEMBL1148767, “Synthesis and biological evaluation of the mitochondrial complex 1 inhibitor 2-[4-(4-fluorobutyl)benzylsulfanyl]-3-methylchromene-4-one as a potential cardiac positron emission tomography tracer” (J Med Chem, 2007).
Each block holds one molecule with its values, some of them ahead of it.

Columns and labels:
[1] = Inhibition of bovine mitochondrial MC1; design: species or system Bos taurus
Procedure, shortened: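 Submitochondrial particles were sonicated from bovine heart mitochondria, final 45 µg/mL. Medium was 50 mM K2HPO4 pH 7.4, 0.4 µM antimycin A and 2 mM KCN. Inhibitor preincubated 4 min at varying concentrations. Reaction started with 100 µM decyl ubiquinone and 50 µM NADH at 37 °C. NADH oxidation read at 340 nm for 120 s. IC50 is 50% inhibition, referenced to a concurrent rotenone standard.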

Blood [2] = experiment: Biodistribution in Sprague-Dawley rat blood at 15 uCi, iv after 120 mins; type: ADME, organism-based; details: in vivo, 2 h
Procedure, shortened: (§1)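 Male SD rats (300-400 g) anesthetized with sodium pentobarbital (50 mg/kg ip), left femoral vein cannulated. About 15 µCi of 18F tracer (specific activity 750-2000 Ci/mmol) in 0.3 mL 10% ethanol saline given iv. Sacrificed in CO2 at 30 or 120 min (n = 5 per time point). Tissues weighed, gamma-counted, decay-corrected, and expressed as %ID/g ± SD.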

Lung [3] = experiment: Biodistribution in Sprague-Dawley rat lung at 15 uCi, iv after 30 mins; type: ADME, organism-based; details: in vivo, 0.5 h; procedure, shortened: as §1
Muscle tissue [4] = experiment: Biodistribution in Sprague-Dawley rat muscle at 15 uCi, iv after 30 mins; type: ADME, organism-based; details: in vivo, 0.5 h; procedure, shortened: as §1
Liver [5] = experiment: Biodistribution in Sprague-Dawley rat liver at 15 uCi, iv after 30 mins; type: ADME, organism-based; details: in vivo, 0.5 h; procedure, shortened: as §1
Femur [6] = experiment: Biodistribution in Sprague-Dawley rat femur at 15 uCi, iv after 120 mins; type: ADME, organism-based; details: in vivo, 2 h; procedure, shortened: as §1
Spleen [7] = experiment: Biodistribution in Sprague-Dawley rat spleen at 15 uCi, iv after 120 mins; type: ADME, organism-based; details: in vivo, 2 h; procedure, shortened: as §1
Brain [8] = experiment: Biodistribution in Sprague-Dawley rat brain at 15 uCi, iv after 30 mins; type: ADME, organism-based; details: in vivo, 0.5 h; procedure, shortened: as §1
Kidney [9] = experiment: Biodistribution in Sprague-Dawley rat kidney at 15 uCi, iv after 120 mins; type: ADME, organism-based; details: in vivo, 2 h; procedure, shortened: as §1
Heart [10] = experiment: Biodistribution in Sprague-Dawley rat heart at 15 uCi, iv after 30 mins; type: ADME, organism-based; details: in vivo, 0.5 h; procedure, shortened: as §1
Heart [11] = experiment: Biodistribution in Sprague-Dawley rat heart at 15 uCi, iv after 120 mins; type: ADME, organism-based; details: in vivo, 2 h; procedure, shortened: as §1
Muscle tissue [12] = experiment: Biodistribution in Sprague-Dawley rat muscle at 15 uCi, iv after 120 mins; type: ADME, organism-based; details: in vivo, 2 h; procedure, shortened: as §1
Blood [13] = experiment: Biodistribution in Sprague-Dawley rat blood at 15 uCi, iv after 30 mins; type: ADME, organism-based; details: in vivo, 0.5 h; procedure, shortened: as §1
Femur [14] = experiment: Biodistribution in Sprague-Dawley rat femur at 15 uCi, iv after 30 mins; type: ADME, organism-based; details: in vivo, 0.5 h; procedure, shortened: as §1
Brain [15] = experiment: Biodistribution in Sprague-Dawley rat brain at 15 uCi, iv after 120 mins; type: ADME, organism-based; details: in vivo, 2 h; procedure, shortened: as §1
Spleen [16] = experiment: Biodistribution in Sprague-Dawley rat spleen at 15 uCi, iv after 30 mins; type: ADME, organism-based; details: in vivo, 0.5 h; procedure, shortened: as §1
Lung [17] = experiment: Biodistribution in Sprague-Dawley rat lung at 15 uCi, iv after 120 mins; type: ADME, organism-based; details: in vivo, 2 h; procedure, shortened: as §1
Liver [18] = experiment: Biodistribution in Sprague-Dawley rat liver at 15 uCi, iv after 120 mins; type: ADME, organism-based; details: in vivo, 2 h; procedure, shortened: as §1
Kidney [19] = experiment: Biodistribution in Sprague-Dawley rat kidney at 15 uCi, iv after 30 mins; type: ADME, organism-based; details: in vivo, 0.5 h; procedure, shortened: as §1

IC50 [1]: 197 nM
SMILES: Cc1c(SCc2ccc(CCCCOCCF)cc2)oc2ccccc2c1=O

IC50 [1]: 52 nM
SMILES: CCCCc1ccc(CSc2oc3ccccc3c(=O)c2C)cc1

Drug uptake (Blood [2]): 0.06 % ID/g | Drug uptake (Lung [3]): 0.32 % ID/g | Drug uptake (Muscle tissue [4]): 0.06 % ID/g | Drug uptake (Liver [5]): 2 % ID/g | Drug uptake (Femur [6]): 0.74 % ID/g | Drug uptake (Spleen [7]): 0.09 % ID/g | Drug uptake (Brain [8]): 0.26 % ID/g | Drug uptake (Kidney [9]): 0.59 % ID/g | Drug uptake (Heart [10]): 2.24 % ID/g | Drug uptake (Heart [11]): 1.52 % ID/g | Drug uptake (Muscle tissue [12]): 0.09 % ID/g | Drug uptake (Blood [13]): 0.11 % ID/g | Drug uptake (Femur [14]): 0.36 % ID/g | Drug uptake (Brain [15]): 0.17 % ID/g | Drug uptake (Spleen [16]): 0.41 % ID/g | Drug uptake (Lung [17]): 0.12 % ID/g | Drug uptake (Liver [18]): 0.6 % ID/g | Drug uptake (Kidney [19]): 1.93 % ID/g
SMILES: Cc1c(SCc2ccc(CCCC[18F])cc2)oc2ccccc2c1=O

IC50 [1]: 9 nM
SMILES: Cc1c(SCc2ccc(CCCCF)cc2)oc2ccccc2c1=O

Continued, molecule first:

SMILES: CCCCc1ccc(COc2oc3ccccc3c(=O)c2C)cc1
IC50 [1]: 60 nM

SMILES: Cc1c(NCc2ccc(CCCCF)cc2)oc2ccccc2c1=O
IC50 [1]: 133 nM

SMILES: Cc1c(OCc2ccc(CCCCF)cc2)oc2ccccc2c1=O
IC50 [1]: 33 nM

SMILES: CC(C)(C)c1ccc(CCOc2ncnc3ccccc23)cc1 [FENAZAQUIN]
IC50 [1]: 90 nM

SMILES: Cc1c(SCc2ccc(OCC(C)F)cc2)oc2ccccc2c1=O (stereo unspecified)
IC50 [1]: 16 nM

SMILES: CCCCc1ccc(CNc2oc3ccccc3c(=O)c2C)cc1
IC50 [1]: 57 nM

SMILES: CC(C)(C)c1ccc(CSc2cnn(C(C)(C)C)c(=O)c2Cl)cc1 [PYRIDABEN]
IC50 [1]: 8 nM

SMILES: Cc1c(SCc2ccc(C(C)(C)C)cc2)oc2ccccc2c1=O
IC50 [1]: 52 nM

SMILES: C=C(C)[C@H]1Cc2c(ccc3c2O[C@@H]2COc4cc(OC)c(OC)cc4[C@@H]2C3=O)O1 [ROTENONE]
IC50 [1]: 16 nM

SMILES: Cc1c(SCc2ccc(COCCF)cc2)oc2ccccc2c1=O
IC50 [1]: 15 nM
